From ChEMBL document CHEMBL2016531, “Identification of NAE Inhibitors Exhibiting Potent Activity in Leukemia Cells: Exploring the Structural Determinants of NAE Specificity” (ACS Med Chem Lett, 2011)
The source made the active and inactive calls. No cut-off for these calls is given here.

Columns and labels:
Homo sapiens = species: Homo sapiens; test: Inhibition of human recombinant NAE assessed as inhibition of NEDD8-UbcH12 complex formation at 0.001 to 10 uM after 1.5 hrs by Western blot analysis
In short: (§1)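 Cell-free gel assay. Purified human recombinant E1 incubated with its matching Ub/Ubl and E2 in 50 mM HEPES pH 7.4, 5 mM MgCl2, 1–20 μM ATP. Inhibitor at 0, 0.001, 0.01, 0.1, 1 or 10 μM, 1.5 h at room temperature. Products resolved by SDS-PAGE, immunoblotted and detected by ECL; densitometry used for semiquantitation.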

[1] = target: Ubiquitin-like modifier-activating enzyme 5 (Homo sapiens) (UniProt Q9GZZ9); test: Inhibition of human recombinant UBA5 assessed as inhibition of […]-UFM1 complex formation at 10 uM after 1.5 hrs by Western blot analysis; in short: as §1
Ubiquitin-like modifier-activating enzyme 5 (Homo sapiens), sequence (Q9GZZ9 whole entry): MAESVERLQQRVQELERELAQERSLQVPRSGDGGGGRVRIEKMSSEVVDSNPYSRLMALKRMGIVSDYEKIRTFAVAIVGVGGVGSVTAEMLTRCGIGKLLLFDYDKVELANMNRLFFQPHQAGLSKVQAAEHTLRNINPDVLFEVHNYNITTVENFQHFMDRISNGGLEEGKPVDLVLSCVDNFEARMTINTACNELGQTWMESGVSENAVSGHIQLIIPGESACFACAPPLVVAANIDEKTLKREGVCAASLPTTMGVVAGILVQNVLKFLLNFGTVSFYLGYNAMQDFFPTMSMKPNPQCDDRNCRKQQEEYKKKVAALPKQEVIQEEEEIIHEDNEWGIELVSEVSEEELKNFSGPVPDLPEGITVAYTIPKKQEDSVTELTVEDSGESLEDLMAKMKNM

[2] = Inhibition of human recombinant NAE assessed as inhibition of NEDD8-UbcH12 complex formation after 1.5 hrs by Western blot analysis; in short: as §1
[3] = target: Calcium/calmodulin-dependent protein kinase type II subunit beta (Homo sapiens) (UniProt Q13554); test: Inhibition of CAMK2b assessed as remaining activity at 0.1 uM by radiolabeled kinase assay relative to control
Calcium/calmodulin-dependent protein kinase type II subunit beta (Homo sapiens), sequence (Q13554 whole entry): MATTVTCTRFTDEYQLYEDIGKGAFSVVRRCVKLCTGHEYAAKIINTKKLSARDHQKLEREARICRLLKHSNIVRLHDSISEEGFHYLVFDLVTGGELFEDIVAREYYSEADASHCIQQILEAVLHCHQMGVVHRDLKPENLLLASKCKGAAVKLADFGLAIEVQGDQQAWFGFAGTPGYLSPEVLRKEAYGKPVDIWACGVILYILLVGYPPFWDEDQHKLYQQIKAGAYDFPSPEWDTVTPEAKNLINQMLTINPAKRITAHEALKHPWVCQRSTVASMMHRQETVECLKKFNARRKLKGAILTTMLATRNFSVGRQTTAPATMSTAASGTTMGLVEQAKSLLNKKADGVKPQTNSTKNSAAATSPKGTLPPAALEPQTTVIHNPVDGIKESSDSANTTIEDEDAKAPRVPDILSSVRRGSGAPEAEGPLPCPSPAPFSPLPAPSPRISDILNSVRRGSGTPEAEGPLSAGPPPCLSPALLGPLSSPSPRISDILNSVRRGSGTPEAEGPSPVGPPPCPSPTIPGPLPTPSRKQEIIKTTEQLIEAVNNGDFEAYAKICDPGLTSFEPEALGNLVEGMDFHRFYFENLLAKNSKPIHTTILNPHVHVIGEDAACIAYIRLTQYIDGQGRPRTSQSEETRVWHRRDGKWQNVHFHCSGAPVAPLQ

[4] = target: Cyclin-dependent kinase 1/cyclin B1 (Homo sapiens) (UniProt P06493+P14635); test: Inhibition of CDK1/cyclin B assessed as remaining activity at 0.1 uM by radiolabeled kinase assay relative to control; type: protein-complex assay
Cyclin-dependent kinase 1/cyclin B1 (Homo sapiens), sequence (P06493 whole entry, looked up): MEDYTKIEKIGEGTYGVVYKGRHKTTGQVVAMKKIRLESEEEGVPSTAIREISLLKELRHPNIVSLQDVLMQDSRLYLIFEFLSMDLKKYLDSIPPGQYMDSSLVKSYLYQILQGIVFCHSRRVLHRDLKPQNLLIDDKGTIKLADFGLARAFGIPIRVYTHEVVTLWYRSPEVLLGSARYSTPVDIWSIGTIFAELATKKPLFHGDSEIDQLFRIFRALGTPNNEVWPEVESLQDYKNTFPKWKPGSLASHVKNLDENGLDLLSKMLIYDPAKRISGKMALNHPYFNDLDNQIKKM
Cyclin-dependent kinase 1/cyclin B1 (Homo sapiens), sequence (P14635 whole entry, looked up): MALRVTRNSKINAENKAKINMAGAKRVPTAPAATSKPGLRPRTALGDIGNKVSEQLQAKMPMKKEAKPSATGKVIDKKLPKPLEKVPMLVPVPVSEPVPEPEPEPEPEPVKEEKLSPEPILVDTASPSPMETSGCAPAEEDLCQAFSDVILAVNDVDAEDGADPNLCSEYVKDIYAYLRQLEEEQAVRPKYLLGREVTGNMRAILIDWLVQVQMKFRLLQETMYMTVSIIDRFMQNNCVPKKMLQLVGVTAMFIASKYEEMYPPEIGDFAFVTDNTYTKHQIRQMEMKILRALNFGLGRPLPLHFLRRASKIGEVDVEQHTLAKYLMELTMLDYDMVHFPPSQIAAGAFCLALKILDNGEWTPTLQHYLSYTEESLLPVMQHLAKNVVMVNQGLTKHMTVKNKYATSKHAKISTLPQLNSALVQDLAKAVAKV

[5] = target: Epidermal growth factor receptor (Homo sapiens) (UniProt P00533); test: Inhibition of EGFR assessed as remaining activity at 0.1 uM by radiolabeled kinase assay relative to control
Epidermal growth factor receptor (Homo sapiens), sequence (P00533 whole entry): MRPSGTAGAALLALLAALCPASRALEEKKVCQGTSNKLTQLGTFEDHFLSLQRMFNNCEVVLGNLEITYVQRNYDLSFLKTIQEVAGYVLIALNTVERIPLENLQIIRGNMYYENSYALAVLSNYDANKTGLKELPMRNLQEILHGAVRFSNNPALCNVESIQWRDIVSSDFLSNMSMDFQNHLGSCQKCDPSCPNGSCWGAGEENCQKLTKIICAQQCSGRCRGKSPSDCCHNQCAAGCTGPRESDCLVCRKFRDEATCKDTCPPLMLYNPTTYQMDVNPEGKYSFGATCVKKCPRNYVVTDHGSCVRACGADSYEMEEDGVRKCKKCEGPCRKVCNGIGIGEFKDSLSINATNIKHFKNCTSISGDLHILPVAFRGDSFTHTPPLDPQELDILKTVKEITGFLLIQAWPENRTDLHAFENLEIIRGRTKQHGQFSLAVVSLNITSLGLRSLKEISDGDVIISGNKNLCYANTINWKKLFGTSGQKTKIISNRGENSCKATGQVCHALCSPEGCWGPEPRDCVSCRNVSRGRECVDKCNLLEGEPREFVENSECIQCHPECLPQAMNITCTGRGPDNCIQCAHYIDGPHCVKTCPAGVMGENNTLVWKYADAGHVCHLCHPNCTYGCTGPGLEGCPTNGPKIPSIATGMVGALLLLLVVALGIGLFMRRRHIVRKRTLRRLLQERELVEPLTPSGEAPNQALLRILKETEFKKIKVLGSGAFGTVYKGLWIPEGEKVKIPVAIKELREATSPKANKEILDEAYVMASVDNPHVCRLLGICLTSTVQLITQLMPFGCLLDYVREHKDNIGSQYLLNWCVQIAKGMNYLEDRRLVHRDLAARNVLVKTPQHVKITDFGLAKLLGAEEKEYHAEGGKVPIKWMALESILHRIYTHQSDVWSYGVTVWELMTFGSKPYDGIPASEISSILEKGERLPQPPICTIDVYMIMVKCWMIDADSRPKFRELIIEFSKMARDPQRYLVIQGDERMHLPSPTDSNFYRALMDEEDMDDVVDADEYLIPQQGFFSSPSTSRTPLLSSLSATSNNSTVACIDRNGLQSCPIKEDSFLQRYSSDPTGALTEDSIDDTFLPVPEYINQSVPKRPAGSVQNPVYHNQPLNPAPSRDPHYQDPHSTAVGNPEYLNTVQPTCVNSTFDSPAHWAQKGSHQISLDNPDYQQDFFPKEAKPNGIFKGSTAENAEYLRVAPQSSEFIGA

[6] = target: T1, Tyrosine-protein kinase JAK3 (Homo sapiens) (UniProt P52333); test: Inhibition of JAK3 assessed as remaining activity at 0.1 uM by radiolabeled kinase assay relative to control
T1 sequence (whole entry): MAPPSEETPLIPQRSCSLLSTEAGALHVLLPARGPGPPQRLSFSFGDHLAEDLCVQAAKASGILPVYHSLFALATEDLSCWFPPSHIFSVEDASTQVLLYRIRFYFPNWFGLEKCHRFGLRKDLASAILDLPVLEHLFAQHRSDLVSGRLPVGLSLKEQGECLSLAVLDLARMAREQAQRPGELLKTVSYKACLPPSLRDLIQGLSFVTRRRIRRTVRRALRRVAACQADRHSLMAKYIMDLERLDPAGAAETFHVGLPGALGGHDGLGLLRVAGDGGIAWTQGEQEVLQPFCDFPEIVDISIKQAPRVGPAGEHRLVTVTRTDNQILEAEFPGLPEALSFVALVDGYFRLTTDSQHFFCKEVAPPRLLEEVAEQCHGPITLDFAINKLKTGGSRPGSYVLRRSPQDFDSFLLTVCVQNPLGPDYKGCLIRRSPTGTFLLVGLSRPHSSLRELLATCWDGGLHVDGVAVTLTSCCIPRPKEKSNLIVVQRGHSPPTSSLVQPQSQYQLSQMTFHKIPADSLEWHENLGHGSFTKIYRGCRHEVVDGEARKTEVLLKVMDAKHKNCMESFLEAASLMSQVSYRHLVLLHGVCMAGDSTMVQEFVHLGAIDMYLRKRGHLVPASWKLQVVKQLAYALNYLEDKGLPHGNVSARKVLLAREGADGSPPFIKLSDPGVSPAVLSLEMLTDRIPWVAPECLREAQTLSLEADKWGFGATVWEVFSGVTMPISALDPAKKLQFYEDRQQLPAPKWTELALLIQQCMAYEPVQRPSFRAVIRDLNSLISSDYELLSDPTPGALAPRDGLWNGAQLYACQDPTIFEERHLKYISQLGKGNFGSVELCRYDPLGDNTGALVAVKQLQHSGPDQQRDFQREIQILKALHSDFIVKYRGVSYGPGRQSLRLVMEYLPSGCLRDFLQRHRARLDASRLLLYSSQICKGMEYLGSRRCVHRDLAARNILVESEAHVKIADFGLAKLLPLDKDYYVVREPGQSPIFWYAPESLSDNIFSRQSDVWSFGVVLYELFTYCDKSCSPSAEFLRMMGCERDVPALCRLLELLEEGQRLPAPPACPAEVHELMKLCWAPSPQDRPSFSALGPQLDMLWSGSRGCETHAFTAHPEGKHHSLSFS

SMILES: CCCCCCNc1ncnc2c1ncn2[C@@H]1O[C@H](COS(N)(=O)=O)[C@@H](O)[C@H]1O
- inhibition (Homo sapiens): Active
- inhibition [1]: inactive
- IC50 [2]: < 10 nM
- Activity [3]: 101%
- Activity [4]: 114%
- Activity [5]: 98.9%
- Activity [6]: 94%
